RGS4 block: RGS4 inhibitors, primary screen, cell-based, HEK293 M3R inducible RGS4, calcium flux. Regulator of G-protein signaling 4 (Homo sapiens), P49798. Fluo-4 calcium flux; active compounds read high; triggered by carbachol at its EC20. B-score at 10 µM. 0.45% of 310,000 active. AID 463165, 2010;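 active = B-score, a plate-corrected calcium signal, over three deviations above library mean, with baseline fluorescence within five deviations of library mean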;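 also: RGS4 expression induced by doxycycline in cells with stable M3 receptor; B-score is computed from the integrated fluorescence ratio over baseline after carbachol; higher B-score means a larger calcium signal and so more RGS4 inhibition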
Target sequence (P49798 whole entry, looked up): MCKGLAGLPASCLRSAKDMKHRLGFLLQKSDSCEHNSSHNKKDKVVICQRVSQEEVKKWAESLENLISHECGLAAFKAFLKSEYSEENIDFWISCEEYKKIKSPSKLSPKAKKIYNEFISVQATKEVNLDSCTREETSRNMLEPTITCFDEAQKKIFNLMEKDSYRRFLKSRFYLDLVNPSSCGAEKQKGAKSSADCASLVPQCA
MrgX1 antagonist: antagonists of human MrgX1 receptor, primary screen, HEK293 cells, Fluo-4 calcium flux; Mas-related G-protein coupled receptor member X1 (Homo sapiens), Q96LB2; BAM8-22 antagonism; active compounds read low; B-score at 10 µM; 1.3% of 310,000 active;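 active = calcium-response B-score plate-corrected more than 3 library SD below zero, starting fluorescence within 5 deviations, no agonist response on first addition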;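 also: peak minus trough fluorescence over baseline after final BAM8-22 challenge near maximal dose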
MrgX1 ag: agonists of human MrgX1 receptor, primary screen, HEK293 cells, Fluo-4 calcium flux | Mas-related G-protein coupled receptor member X1 (Homo sapiens), Q96LB2 | Fluo-4 calcium fluorescence, agonist mode; active compounds read high | B-score at 10 µM | 0.44% of 310,000 active | AID 588627, 2011;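 active = calcium response B-score plate-corrected fluorescence ratio at least 3 library SD, with starting fluorescence B-score inside 5 SD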
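Test system: HEK293 cells stably expressing human MrgX1 receptor; amount: 15,000 cells per well; doses: compound delivered in addition one of three; times: overnight plating before 1 h dye loading; detection: Fluo-4 NW calcium-flux fluorescence, kinetic read; read-out basis: B-scored fluorescence response ratio; controls: positive and negative controls per plate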
RGS4 pot: RGS4 potentiators or activators, primary screen, cell-based, HEK293 M3R inducible RGS4, calcium flux; 0.92% of 310,000 active; B-score at 10 µM; carbachol calcium flux Fluo4; active compounds read low;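 active = B-score of the integrated calcium signal more than 4 SD below the library mean, with starting fluorescence not abnormally high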;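 also: negative B-score means reduced calcium response which marks RGS4 activation or potentiation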
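test system = HEK293 cells with stable M3R and inducible RGS4 | schedule = recording 10 s baseline at 1 Hz, 100 s post-agonist | technique = Fluo4-AM (2 µM) calcium-flux fluorescence, kinetic read | measure = Agonist-evoked peak-minus-minimum fluorescence over baseline, integrated ratio, B score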
MrgX1 PAM: positive allosteric modulators of MrgX1, primary screen, HEK293 cells, Fluo-4 calcium flux. Mas-related G-protein coupled receptor member X1 (Homo sapiens), Q96LB2. FDSS; active compounds read high. B-score at 10 µM. 0.63% of 310,000 active;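 active = plate-corrected calcium response at least 3 library SD above typical, normal starting fluorescence, not activating the receptor alone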;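 also: compound read alongside a low EC10 to EC30 dose of BAM8-22 agonist; peak minus trough fluorescence over baseline measured at the second addition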
Starred values were filed as active, the others as inactive; i = inactive; / = not tested or not shown. Sampled rows, rich in hits. Any-hit rate of the full collection: about 3.5%.

SMILES | RGS4 block | MrgX1 antagonist | MrgX1 ag | RGS4 pot | MrgX1 PAM
Cc1ccc(-c2csc3ncnc(N4CCN(C)CC4)c23)cc1C | i | i | i | i | i
CCN(CC)S(=O)(=O)c1ccc2nc(NC(=O)c3ccco3)sc2c1 | i | i | i | i | i
Cc1cc(C)n(/C(=C\N(C)C)C(=O)c2cccc([N+](=O)[O-])c2)n1 | i | i | i | i | i
CN(C)CC/C=C1/c2cc(F)ccc2Sc2ccc(Cl)cc21 | i | i | i | -10* | i
O=[N+]([O-])c1ccc(Sc2cccc[n+]2[O-])c2nonc12 | i | / | / | -8.39* | /
CCOc1ccc(NC(C(=O)Nc2cccc(C(C)=O)c2)c2ccccc2)cc1 (configuration not stated) | i | i | i | i | i
Cc1cc(-n2cccn2)ccc1CN1CCN(CC(C)C)C(CCO)C1 (configuration not stated) | i | i | i | -7.29* | i
Cc1ccc(C2Oc3ccccc3C3=C2C(c2cccs2)n2ncnc2N3)cc1 (configuration not stated) | i | i | i | -7.28* | i
NC(=O)c1ccc(N2CCCCCC2)c([N+](=O)[O-])c1 | i | -5.65* | i | i | i
Cc1ccccc1OCC(=O)NNC(=O)C1CCN(c2ncnc3sc(C)c(C)c23)CC1 | i | i | i | i | i
COc1ccccc1N(CC(=O)NCCSCc1ccc(C)cc1)S(=O)(=O)c1ccccc1 | i | i | i | -10.1* | i
Cc1cc(/C=N/n2c(COc3ccccc3C)nc3ccccc3c2=O)c(O)c([N+](=O)[O-])c1 | i | -6.48* | i | i | i
COC(=O)C1=C(C)N(CCc2ccc(OC)c(OC)c2)C(=O)/C1=C\N(C)C | i | i | i | i | i
COC(=O)c1[nH]c2ccccc2c1NC(=O)CCN1CCSCC1 | i | i | i | i | i
CCOc1ccc2ncc(C(=O)c3ccc(OC)cc3)c(N3CCN(CC)CC3)c2c1 | i | i | i | i | i
COc1cccc(-c2nnn(CC(=O)Nc3ccc(C)cc3C)n2)c1OC | i | i | i | i | i
Cc1ccc(NC(=O)CSc2ncc3ccccn23)cc1C | i | i | i | -7.54* | i
CCOc1ccc(C2C=C(c3ccccc3)Nc3ncnn32)cc1 (configuration not stated) | i | i | i | i | 11.2*
Cc1cccc(C(=O)NN2C(=O)C3C(c4ccccc4)C=CC(c4ccccc4)C3C2=O)c1 (configuration not stated) | i | i | i | -7.09* | i
COc1ccc(-c2noc(N3CCCC(C(=O)Nc4ccc(C(C)=O)cc4)C3)n2)cc1 (configuration not stated) | i | i | i | i | i
CCc1ccc([C@@H]2CC=C(C(=O)O)[C@H](c3ccc(Cl)cc3)N2S(=O)(=O)c2ccc(C)cc2)cc1 | / | i | i | / | i
Cc1ccc(Cl)cc1N1CCN(C(=O)CSc2nnc3n2C(C)(C)Cc2ccccc2-3)CC1 | i | -9.5* | i | -7.03* | i
O=C(NCc1ccc(Cl)cc1)C1CCN(S(=O)(=O)c2cc([N+](=O)[O-])ccc2Cl)CC1 | i | i | i | i | i
CCn1c(-c2ccc(N)cc2)nc2ccccc21 | i | i | i | i | i
FC(F)(F)c1cnc(N/N=C/c2ccncc2)c(Cl)c1 | i | i | i | i | i
COc1cc(N2CCCC2)c(OC)cc1/C=C1/NC(=S)NC1=O | i | -5.37* | i | i | i
O=C(CSc1nccn(-c2ccc3c(c2)OCCO3)c1=O)Nc1ccccc1 | i | i | i | i | i
OCCN1C[C@H](O)[C@@H](O)[C@H](O)[C@H]1CO | i | -9.47* | i | i | i
Cc1ccc(Oc2ncccc2/C=N/OCc2ccc(Cl)cc2Cl)cc1 | i | i | i | i | 7.31*
CCN(CC)c1ccc(/C=C(\C#N)C(=O)c2ccc(Br)cc2)cc1 | i | i | 30* | i | i

Assay outcomes as filed in PubChem BioAssay.
